Experimental data: PubChem BioAssay AID2311 (NMMLSC, 2010)

Target: Regulator of G-protein signaling 19 (Homo sapiens) (UniProt P49795)
Test: RGS19-Galphao binding modulators, analog potency, SAR follow-up, biochemical, SAR compounds, multiplexed bead flow cytometry (AID 2311)
Conditions: Bead-bound RGS19 and AF488-Galphao binding
How it was run: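 System: biotinylated RGS19 on streptavidin beads, multiplexed with other RGS bead sets. Evaluation: EC50 by logistic fit, converted to Ki. Schedule: 30–90 min compound exposure at room temperature. Benchmarks: DMSO wells and RGS-free bead controls. Measured by: high-throughput flow cytometry, median green fluorescence of RGS19-coated beads.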

Sequence of Regulator of G-protein signaling 19 (Homo sapiens) (P49795 whole entry, looked up): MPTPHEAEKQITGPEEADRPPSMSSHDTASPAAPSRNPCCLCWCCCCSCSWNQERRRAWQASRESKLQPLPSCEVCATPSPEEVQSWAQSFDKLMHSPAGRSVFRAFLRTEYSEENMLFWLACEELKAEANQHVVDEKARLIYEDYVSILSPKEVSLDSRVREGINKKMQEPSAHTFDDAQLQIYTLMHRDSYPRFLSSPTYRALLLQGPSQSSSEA

| SMILES | EC50 [nM] |
| --- | --- |
| NS(=O)(=O)c1ccc(N/N=C/c2ccc(O)c(O)c2O)c([N+](=O)[O-])c1 | 109 |

Same assay, conditions: Bead-bound RGS19 and AF488-Galphao binding, measured here: Ki calculated from EC50

| SMILES | Ki [nM] |
| --- | --- |
| CC1(C)OC(=O)C(=Cc2ccc(-c3ccc(S(N)(=O)=O)cc3)o2)C(=O)O1 | 230 |
| CN1CCN(C2=C(Cl)C(=O)C(c3cnc(N4CCCCC4)s3)=C(Cl)C2=O)CC1 | 30 |
| Cc1cc(Cl)ccc1N=c1ssnc1Cl | 110 |
| CCOC(=O)c1sc(NC(=O)CSc2nnc(Cc3ccccc3)o2)c(C#N)c1C | 140 |
| O=C(Cc1csc(N2CCOCC2)n1)N/N=C/c1ccc(O)c(O)c1O | 750 |
| O=C1C(Cl)=C(N2CCCCC2)C(=O)C(Cl)=C1c1cnc(N2CCCCC2)s1 | 80 |
| O=C(NCCCN1CCOCC1)c1sc2cc([N+](=O)[O-])ccc2c1Cl | 460 |
| CN=c1scc(C)n1/N=C/c1ccc(O)c(O)c1O | 200 |
| NS(=O)(=O)c1ccc(N/N=C/c2ccc(O)c(O)c2O)c([N+](=O)[O-])c1 | 100 |
| Cc1[nH]n(-c2ccccc2)c(=S)c1C=NCCCN=Cc1c(C)[nH]n(-c2ccccc2)c1=S | 50 |
| Cc1cccc(N2CCN(C(=O)COc3nsc4nc(C)cc(C)c34)CC2C)c1 (configuration not stated) | 550 |
| CCN=c1scc(C)n1/N=C/c1ccc(O)c(O)c1O | 350 |
| Cc1cccc(N2CCN(C(=O)Cn3sc4nc(C)cc(C)c4c3=O)CC2C)c1 (configuration not stated) | 90 |
| CCC(=O)NC(c1ccc(C)cc1)c1cc([N+](=O)[O-])c2cccnc2c1O (configuration not stated) | 1160 |
| COc1ccc(C2=CC(=O)C=CC2=O)cc1 | 160 |
| CC(=O)OCCCNc1cc(Sc2nc3ccccc3s2)c2nonc2c1[N+](=O)[O-] | 10 |
